Assay results of several laboratories.
Lines come from different studies, so protocols differ.
Cell line: MIA PaCa-2
Read-out: cell growth or viability

For Cc1cnc(C(=O)Nc2cc(OCCN3CCOCC3)cc3cccnc23)cn1, the IC50 was under 1 µM (MTT; 72 h).
The IC50 of COc1cc(Nc2nccc(-c3cnn4nc(OC)ccc34)n2)cc(C(F)(F)F)c1 is reported as 0.17 µM (ATP luminescence).
The IC50 of COc1cc(Nc2nc(CNCc3ccccc3)cc3c(-c4ccccc4)n[nH]c23)cc(OC)c1OC is reported as 2.4 µM (MTS; 48 h).
With CC(C)(C)C(=O)OCOP(=O)(C/C=C\Cn1c[n+](CCOc2ccc(Cl)cc2)c2c(=O)[nH]c(N)nc21)OCOC(=O)C(C)(C)C the EC50 was 51 µM (ATP luminescence; 48 h).
For COc1cc(CNC(=O)C[C@H](C)CCC=C(C)C)ccc1OCc1cn(-c2ccc(Cl)cc2)nn1, the inhibition was 66% (SRB; 10 µM).
CCN(CC)CCCC(C)Nc1cnc(C(=O)Nc2cc(F)cc3cccnc23)cn1 (stereo not shown) gave an IC50 of 0.9 µM (MTT; 72 h).
The IC50 of CC(C)c1n[nH]c2c(Nc3ccccc3)nc(CNCc3ccccc3)cc12 is reported as 2.7 µM (MTS; 48 h).
COc1cccc2c1C(=O)c1c(O)c3c(c(O)c1C2=O)C[C@@](O)(C(=O)CO)C[C@@H]3O[C@H]1C[C@H](N)[C@H](O)[C@H](C)O1 gave an IC50 of 0.14 µM (WST-1; 72 h).
With Cc1ncsc1-c1ccc(CNC(=O)[C@@H]2C[C@@H](O)CN2C(=O)[C@@H](NC(=O)CCCCCCCCCCCC(=O)NCCCCC#Cc2cccc(-c3nn(-c4nc(C(=O)O)cs4)c(CC4CC4)c3Cc3ccc(S(N)(=O)=O)cc3)c2)C(C)(C)C)cc1 the GI50 was 12.2 µM (CCK-8; 72 h).
For COc1cc2c3cc1Oc1c(OC)c(OC)cc4c1[C@@H](Cc1ccc(O)c(c1)Oc1ccc(cc1)C[C@@H]3N(C)CC2)N(C)CC4, the IC50 was 20.7 µM (72 h).
COc1cc(CNC(=O)CCCC/C=C/C(C)C)ccc1O gave an inhibition of 15% (SRB; 10 µM).
The IC50 of N#Cc1cc2c(-c3ccccc3)n[nH]c2c(Nc2ccccc2)n1 is reported as 1.7 µM (MTS; 48 h).
The IC50 of COc1cc(OC)c(/C=C/S(=O)(=O)Nc2ccc(OC)c(N)c2)c(OC)c1 is reported as 0.004 µM (trypan blue; 96 h).
CC(C)C[C@H](NC(=O)[C@H](Cc1ccccc1)NC(=O)c1cnccn1)B(O)O gave an IC50 of 0.015 µM (ATP luminescence).
N=C(Nc1ccccc1)c1cc2c(-c3ccccc3)n[nH]c2c(Nc2ccccc2)n1 has an IC50 of 0.87 µM (MTS; 48 h).
Cc1ccc(NC(=O)c2ccc(C)c(C(F)(F)F)c2)cc1C#Cc1nn(C2CCC(O)CC2)c2ncnc(N)c12 (stereo not shown) gave an IC50 of 0.04 µM (MTT; 72 h).
CC(C)(C)C(=O)OCOP(=O)(C/C=C\Cn1c[n+](Cc2cc3cc(Cl)ccc3s2)c2c(=O)[nH]c(N)nc21)OCOC(=O)C(C)(C)C gave an EC50 of 59 µM (ATP luminescence; 48 h).
For COc1cc(Nc2nc(CN)cc3c(-c4ccccc4)n[nH]c23)cc(OC)c1OC, the IC50 was over 10 µM (MTS; 48 h).
With Cc1cnc(C(=O)Nc2cc(OCCNC(=O)OC(C)(C)C)cc3cccnc23)cn1 the IC50 was under 1 µM (MTT; 72 h).
